Data from ChEMBL document CHEMBL1142061, “The 6-fluoro-8-methoxy quinolone gatifloxacin down-regulates interleukin-8 production in prostate cell line PC-3” (Antimicrob Agents Chemother, 2007).
The source made the active and inactive calls. No cut-off for these calls is given here.

Tests used:
PC-3 [1] = test: Reduction of Mycoplasma hominis-stimulated IL8 secretion in human PC3 cells; type: functional; design: scale not given: the % may be the effect or the level left
Outline: (§1)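 Cells seeded, transfected 24 h later, given GFLX 16 μg/ml 24 h after transfection. Then serum-free medium with fresh GFLX plus stimulus: PGN 1 μg/ml, M. hominis membrane fraction 0.1 μg/ml or […] for 6 h; TNF-α 10 ng/ml for 2 h. IL-8 in supernatant by ELISA; means ± SD, three experiments.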

PC-3 [2] = test: Suppression of PMA-stimulated IL8 secretion in human PC3 cells; type: functional; outline: as §1
PC-3 [3] = test: Suppression of TNF alpha-stimulated IL8 secretion in human PC3 cells; type: functional, cell-based; outline: as §1
PC-3 [4] = test: Suppression of 0.1 ng/ml LPS-stimulated IL8 secretion in human PC3 cells; type: functional
PC-3 [5] = test: Suppression of 1 ng/ml LPS-stimulated IL8 secretion in human PC3 cells; type: functional
PC-3 [6] = test: Suppression IL8 secretion in human PC3 cells at 16 ug/ml added simultaneously with TNF alpha; type: functional
Outline: (§2)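 PC-3 cells seeded 2 × 10^5/well and grown 24 h. GFLX 16 μg/ml added together with TNF-α (0, 5, 10, 25 ng/ml), or 30 or 60 min after it. Total TNF-α exposure 120 min. Secreted IL-8 measured by ELISA; means ± SD of three experiments.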

PC-3 [7] = test: Suppression of TNF alpha-stimulated IL8 secretion in human PC3 cells at 16 ug/ml added 30 mins after stimulation; type: functional; conditions: PC-3, 0.5 h; outline: as §2
PC-3 [8] = test: Suppression of TNF alpha-stimulated IL8 secretion in human PC3 cells at 16 ug/ml added 60 mins after stimulation; type: functional, cell-based; outline: as §2
PC-3 [9] = test: Inhibition of peptidoglycan-induced NF kappaB activation in human PC3 cells at 16 ug/ml; type: functional, cell-based
Outline: (§3)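 Cells transiently transfected (FuGENE 6) with NF-κB firefly luciferase reporter plus pRL-TK Renilla control. After 24 h, GFLX 16 μg/ml for 24 h, then serum-free medium with GFLX again. Stimulation: PGN 1 μg/ml or M. hominis membrane fraction 0.1 μg/ml for 6 h, TNF-α 10 ng/ml for 2 h. Dual luciferase read-out; three experiments.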

PC-3 [10] = test: Cytotoxicity against human PC3 cells at 2 ug/ml relative to control; type: cell-based
Outline: (§4)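 PC-3 cells seeded 5 × 10^4/well, grown 24 h, then exposed to GFLX (from 2 mg/ml stock in 0.1 N NaOH; equal NaOH as control) for 48 h. Viability read with a modified MTT method (cell counting kit 8), expressed as % of untreated controls; mean ± SD, n = 3.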

PC-3 [11] = test: Cytotoxicity against human PC3 cells at 4 ug/ml relative to control; type: cell-based; outline: as §4
PC-3 [12] = test: Cytotoxicity against human PC3 cells at 16 ug/ml relative to control; type: cell-based; outline: as §4
PC-3 [13] = test: Decrease in IL8 secretion in human PC3 cells; type: functional, cell-based
Outline: (§5)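 PC-3 cells seeded 2 × 10^5/well, grown 24 h, washed with PBS and switched to serum-free RPMI 1640. GFLX added (0.1 N NaOH vehicle control) and cells incubated 24 h without stimulus. IL-8 in medium quantified by ELISA; means ± SD of three experiments.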

PC-3 [14] = test: Decrease in IL8 secretion in human PC3 cells at 4 ug/ml; type: functional; design: scale not given: the % may be the effect or the level left; outline: as §5
PC-3 [15] = test: Decrease in IL8 secretion in human PC3 cells at 16 ug/ml; type: functional; design: scale not given: the % may be the effect or the level left; outline: as §5
PC-3 [16] = test: Reduction of peptidoglycan-stimulated IL8 secretion in human PC3 cells; type: functional; design: scale not given: the % may be the effect or the level left; outline: as §1
PC-3 [17] = test: Inhibition of Mycoplasma hominis-induced NF kappaB activation in human PC3 cells at 16 ug/ml; type: functional, cell-based; outline: as §3
PC-3 [18] = test: Inhibition of TNF alpha-induced NF kappaB activation in human PC3 cells at 16 ug/ml; type: functional, cell-based; outline: as §3
PC-3 [19] = test: Inhibition of TNF alpha-stimulated IL8 mRNA expression in human PC3 cells at 16 ug/ml after 48 hrs; type: functional, cell-based
Outline: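 PC-3 cells seeded 4 × 10^5 per 35-mm dish, grown 24 h, then GFLX 16 μg/ml for 48 h with medium and drug refreshed every 24 h. Cells moved to serum-free RPMI with GFLX and given TNF-α 10 ng/ml for 4 h. TRIzol RNA, oligo(dT) RT, 23-cycle PCR for IL-8 and β-actin. Densitometric IL-8/β-actin band ratio.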

PC-3 [20] = test: Suppression of TNF alpha-stimulated IL8 promoter activity in human PC3 cells; type: functional, cell-based
Outline: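 PC-3 cells transfected with IL-8 promoter (−1481 to +44 bp) in pGL3-Basic plus pRL-TK. 24 h later, GFLX at 0, 2, 4 or 16 μg/ml for 24 h. Serum-free medium with same GFLX and TNF-α 10 ng/ml for 2 h. Dual luciferase read-out; means ± SD, three experiments.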

PC-3 [21] = test: Suppression of TNF alpha-stimulated IL8 D-170 mutant promoter activity in human PC3 cells at 16 ug/ml dual luciferase reporter assay; type: functional, cell-based
Outline: (§6)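 PC-3 cells seeded 4 × 10^4/well and transfected with an IL-8 5′-deletion luciferase construct plus pRL-TK. 24 h later, GFLX 16 μg/ml for 24 h. Then serum-free medium, fresh GFLX and TNF-α 10 ng/ml for 2 h. Promoter activity by dual luciferase assay; means ± SD of three experiments.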

PC-3 [22] = test: Suppression of TNF alpha-stimulated IL8 D-240 mutant promoter activity in human PC3 cells at 16 ug/ml dual luciferase reporter assay; type: functional, cell-based; outline: as §6
PC-3 [23] = test: Suppression of TNF alpha-stimulated IL8 D-188 mutant promoter activity in human PC3 cells at 16 ug/ml dual luciferase reporter assay; type: functional, cell-based; outline: as §6
[24] = Decrease in IL8 secretion in human prostatic myofibroblast cells at 4 ug/ml; type: functional; design: scale not given: the % may be the effect or the level left
[25] = Decrease in IL8 secretion in human prostatic myofibroblast cells at 16 ug/ml; type: functional; design: scale not given: the % may be the effect or the level left
PC-3 [26] = test: Suppression of TNF alpha-stimulated IL8 mutant promoter activity in human PC3 cells at 16 ug/ml by dual luciferase reporter assay

SMILES: COc1c(N2CCNC(C)C2)c(F)cc2c(=O)c(C(=O)O)cn(C3CC3)c12 (stereo unspecified) [GATIFLOXACIN]
- Activity (PC-3 [1]): 52%
- Activity (PC-3 [2]): 34%
- Activity (PC-3 [3]): Active
- Activity (PC-3 [4]): 19%
- Activity (PC-3 [5]): 16%
- Activity (PC-3 [6]): 37%
- inhibition at 16 µg/mL (PC-3 [7]): 25%
- Activity (PC-3 [8]): Active
- Activity (PC-3 [9]): inactive
- Activity (PC-3 [10]): 97.6%
- Activity (PC-3 [11]): 100%
- Activity (PC-3 [12]): 96.6%
- Activity (PC-3 [13]): Dose-dependent effect
- Activity (PC-3 [14]): 22%
- Activity (PC-3 [15]): 38%
- Activity (PC-3 [16]): 42%
- Activity (PC-3 [17]): inactive
- Activity (PC-3 [18]): inactive
- Activity (PC-3 [19]): Active
- Activity (PC-3 [20]): Active
- Activity (PC-3 [21]): inactive
- Activity (PC-3 [22]): Active
- Activity (PC-3 [23]): Active
- Activity [24]: 19%
- Activity [25]: 50%
- Activity (PC-3 [26]): Active
